From paper PMC9476207 (ACS Omega, 2022)

Key:
Experiment in all cases: NCI-60 single-dose antiproliferative screen
Format in all cases: cell-based
K-562 = conditions: Homo sapiens, K562, 48 h, read-out: growth percent
Summary of the method: (§1)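 NCI-60 protocol. Lines were grown in RPMI 1640 with 5% FBS and 2 mM L-glutamine, plated and incubated 24 h at 37 °C; time-zero plates were TCA-fixed. The test compound was dissolved in DMSO, diluted in medium with 50 μg/mL gentamicin and given once at a final 10^-5 M (DMSO control) for 48 h. Cells were fixed with cold TCA (1 h, 4 °C) and stained with 0.4% SRB in 1% acetic acid for 10 min. Dye was dissolved in 10 mM Trizma base and read at 515 nm. Growth percent was calculated from time-zero, test and control ODs.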

MOLT-4 = conditions: Homo sapiens, MOLT-4, 48 h, read-out: growth percent
Summary of the method: as §1

RPMI-8226 = conditions: Homo sapiens, RPMI-8226, 48 h, read-out: growth percent
Summary of the method: as §1

SR = conditions: Homo sapiens, 48 h, read-out: growth percent
Summary of the method: (§2)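 Cells grown in RPMI 1640 with 5% FBS and 2 mM L-glutamine, plated and held 24 h at 37 °C; time-zero plates TCA-fixed. DMSO stocks were diluted in gentamicin-containing medium to a final 10^-5 M, with a DMSO-only control. Exposure 48 h, 5% CO2. Adherent cells TCA-fixed 1 h at 4 °C, stained with 0.4% SRB, solubilised in 10 mM Trizma base, read at 515 nm. Growth percent derived from ODtzero, ODtest and ODctrl.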

A549/ATCC = conditions: Homo sapiens, A549, 48 h, read-out: growth percent
Summary of the method: as §1

HOP-62 = conditions: Homo sapiens, HOP-62, 48 h, read-out: growth percent
Summary of the method: as §1

HOP-92 = conditions: Homo sapiens, HOP-92, 48 h, read-out: growth percent
Summary of the method: as §1

NCI-H322M = conditions: Homo sapiens, 48 h, read-out: growth percent
Summary of the method: as §1

NCI-H460 = conditions: Homo sapiens, NCI-H460, 48 h, read-out: growth percent
Summary of the method: as §1

NCI-H522 = conditions: Homo sapiens, NCI-H522, 48 h, read-out: growth percent
Summary of the method: as §1

HCC-2998 = conditions: Homo sapiens, HCC 2998, 48 h, read-out: growth percent
Summary of the method: as §1

HCT-15 = conditions: Homo sapiens, HCT-15, 48 h, read-out: growth percent
Summary of the method: as §1

KM12 = conditions: Homo sapiens, KM12, 48 h, read-out: growth percent
Summary of the method: as §1

SW-620 = conditions: Homo sapiens, SW-620, 48 h, read-out: growth percent
Summary of the method: as §2

SF-268 = conditions: Homo sapiens, SF-268, 48 h, read-out: growth percent
Summary of the method: as §1

SF-295 = conditions: Homo sapiens, SF-295, 48 h, read-out: growth percent
Summary of the method: as §1

U251 = conditions: Homo sapiens, U-251, 48 h, read-out: growth percent
Summary of the method: as §2

LOX IMVI = conditions: Homo sapiens, 48 h, read-out: growth percent
Summary of the method: as §1

MALME-3M = conditions: Homo sapiens, 48 h, read-out: growth percent
Summary of the method: as §1

MDA-MB-435 = conditions: Homo sapiens, MDA-MB-435, 48 h, read-out: growth percent
Summary of the method: as §1

SK-MEL-2 = conditions: Homo sapiens, SK-MEL-2, 48 h, read-out: growth percent
Summary of the method: as §2

SK-MEL-28 = conditions: Homo sapiens, SK-MEL-28, 48 h, read-out: growth percent
Summary of the method: as §2

SK-MEL-5 = conditions: Homo sapiens, SK-MEL-5, 48 h, read-out: growth percent
Summary of the method: as §2

UACC-62 = conditions: Homo sapiens, UACC-62, 48 h, read-out: growth percent
Summary of the method: as §2

OVCAR-3 = conditions: Homo sapiens, OVCAR-3, 48 h, read-out: growth percent
Summary of the method: as §1

OVCAR-4 = conditions: Homo sapiens, OVCAR-4, 48 h, read-out: growth percent
Summary of the method: as §1

OVCAR-5 = conditions: Homo sapiens, OVCAR-5, 48 h, read-out: growth percent
Summary of the method: as §1

NCI/ADR-RES = conditions: Homo sapiens, 48 h, read-out: growth percent
Summary of the method: as §1

SK-OV-3 = conditions: Homo sapiens, SK-OV-3, 48 h, read-out: growth percent
Summary of the method: as §2

CAKI-1 = conditions: Homo sapiens, CAKI-1, 48 h, read-out: growth percent
Summary of the method: as §1

RXF 393 = conditions: Homo sapiens, RXF 393, 48 h, read-out: growth percent
Summary of the method: as §1

SN12C = conditions: Homo sapiens, 48 h, read-out: growth percent
Summary of the method: as §2

UO-31 = conditions: Homo sapiens, UO-31, 48 h, read-out: growth percent
Summary of the method: as §2

MDA-MB-231 ATCC = conditions: Homo sapiens, MDA-MB-231, 48 h, read-out: growth percent
Summary of the method: as §1

HS 578T = conditions: Homo sapiens, 48 h, read-out: growth percent
Summary of the method: as §1

MDA-MB-468 = conditions: Homo sapiens, MDA-MB-468, 48 h, read-out: growth percent
Summary of the method: as §1

COc1cc(CNC(=O)CCCC/C=C/C(C)C)ccc1OCc1cn(-c2ccc(Cl)cc2)nn1 [14a, (E)-N-(4-((1-(4-Chlorophenyl)-1H-1,2,3-triazol-4-yl)methoxy)-3-methoxybenzyl)-8-methylnon-6-enamide]
activity at 10 µM (K-562): 66.7%
activity at 10 µM (MOLT-4): 82%
activity at 10 µM (RPMI-8226): 60.8%
activity at 10 µM (SR): 73.5%
activity at 10 µM (A549/ATCC): 85.3%
activity at 10 µM (HOP-62): 84%
activity at 10 µM (HOP-92): 77.1%
activity at 10 µM (NCI-H322M): 92.2%
activity at 10 µM (NCI-H460): 79.9%
activity at 10 µM (NCI-H522): 65.7%
activity at 10 µM (HCC-2998): 113%
activity at 10 µM (HCT-15): 91.8%
activity at 10 µM (KM12): 95.6%
activity at 10 µM (SW-620): 88.7%
activity at 10 µM (SF-268): 84%
activity at 10 µM (SF-295): 88.3%
activity at 10 µM (U251): 86.9%
activity at 10 µM (LOX IMVI): 85.6%
activity at 10 µM (MALME-3M): 97.8%
activity at 10 µM (MDA-MB-435): 99.3%
activity at 10 µM (SK-MEL-2): 102%
activity at 10 µM (SK-MEL-28): 106%
activity at 10 µM (SK-MEL-5): 77.6%
activity at 10 µM (UACC-62): 67.8%
activity at 10 µM (OVCAR-3): 105%
activity at 10 µM (OVCAR-4): 82.6%
activity at 10 µM (OVCAR-5): 100%
activity at 10 µM (NCI/ADR-RES): 78.1%
activity at 10 µM (SK-OV-3): 91.6%
activity at 10 µM (CAKI-1): 89%
activity at 10 µM (RXF 393): 98%
activity at 10 µM (SN12C): 80.2%
activity at 10 µM (UO-31): 76.6%
activity at 10 µM (MDA-MB-231 ATCC): 79.5%
activity at 10 µM (HS 578T): 90.3%
activity at 10 µM (MDA-MB-468): 64.9%

COc1cc(CNC(=O)CCCC/C=C/C(C)C)ccc1OCc1cn(-c2ccccc2OC)nn1 [14l, (E)-N-(3-Methoxy-4-((1-(2-methoxyphenyl)-1H-1,2,3-triazol-4-yl)methoxy)benzyl)-8-methylnon-6-enamide]
activity at 10 µM (K-562): 76.1%
activity at 10 µM (MOLT-4): 79.7%
activity at 10 µM (RPMI-8226): 71.2%
activity at 10 µM (SR): 77.4%
activity at 10 µM (A549/ATCC): 86%
activity at 10 µM (HOP-62): 88.7%
activity at 10 µM (HOP-92): 72.1%
activity at 10 µM (NCI-H322M): 92.2%
activity at 10 µM (NCI-H460): 104%
activity at 10 µM (NCI-H522): 63.9%
activity at 10 µM (HCC-2998): 117%
activity at 10 µM (HCT-15): 106%
activity at 10 µM (KM12): 98.2%
activity at 10 µM (SW-620): 97%
activity at 10 µM (SF-268): 92.6%
activity at 10 µM (SF-295): 108%
activity at 10 µM (U251): 90.2%
activity at 10 µM (LOX IMVI): 86.1%
activity at 10 µM (MALME-3M): 106%
activity at 10 µM (MDA-MB-435): 110%
activity at 10 µM (SK-MEL-2): 89.8%
activity at 10 µM (SK-MEL-28): 116%
activity at 10 µM (SK-MEL-5): 83.9%
activity at 10 µM (UACC-62): 75.1%
activity at 10 µM (OVCAR-3): 103%
activity at 10 µM (OVCAR-4): 100%
activity at 10 µM (OVCAR-5): 113%
activity at 10 µM (NCI/ADR-RES): 94.6%
activity at 10 µM (SK-OV-3): 99.8%
activity at 10 µM (CAKI-1): 79.9%
activity at 10 µM (RXF 393): 101%
activity at 10 µM (SN12C): 98%
activity at 10 µM (UO-31): 105%
activity at 10 µM (MDA-MB-231 ATCC): 95.8%
activity at 10 µM (HS 578T): 83%
activity at 10 µM (MDA-MB-468): 75.5%

COc1cc(CNC(=O)CCCC/C=C/C(C)C)ccc1OCc1cn(-c2cc(OC)c(OC)c(OC)c2)nn1 [14m, (E)-N-(3-Methoxy-4-((1-(3,4,5-trimethoxyphenyl)-1H-1,2,3-triazol-4-yl)methoxy)benzyl)-8-methylnon-6-enamide]
activity at 10 µM (K-562): 79.7%
activity at 10 µM (MOLT-4): 92%
activity at 10 µM (RPMI-8226): 79.4%
activity at 10 µM (SR): 86.6%
activity at 10 µM (A549/ATCC): 91%
activity at 10 µM (HOP-62): 90.7%
activity at 10 µM (HOP-92): 82.5%
activity at 10 µM (NCI-H322M): 89.1%
activity at 10 µM (NCI-H460): 102%
activity at 10 µM (NCI-H522): 65.2%
activity at 10 µM (HCC-2998): 91.8%
activity at 10 µM (HCT-15): 103%
activity at 10 µM (KM12): 103%
activity at 10 µM (SW-620): 102%
activity at 10 µM (SF-268): 90.5%
activity at 10 µM (SF-295): 105%
activity at 10 µM (U251): 92.8%
activity at 10 µM (LOX IMVI): 94.4%
activity at 10 µM (MALME-3M): 98.5%
activity at 10 µM (MDA-MB-435): 106%
activity at 10 µM (SK-MEL-2): 97.6%
activity at 10 µM (SK-MEL-28): 108%
activity at 10 µM (SK-MEL-5): 77.5%
activity at 10 µM (UACC-62): 87.8%
activity at 10 µM (OVCAR-3): 103%
activity at 10 µM (OVCAR-4): 103%
activity at 10 µM (OVCAR-5): 109%
activity at 10 µM (NCI/ADR-RES): 91.7%
activity at 10 µM (SK-OV-3): 89.9%
activity at 10 µM (CAKI-1): 79.5%
activity at 10 µM (RXF 393): 104%
activity at 10 µM (SN12C): 102%
activity at 10 µM (UO-31): 117%
activity at 10 µM (MDA-MB-231 ATCC): 92.7%
activity at 10 µM (HS 578T): 69%
activity at 10 µM (MDA-MB-468): 80.4%

COc1cc(CNC(=O)CCCC/C=C/C(C)C)ccc1OCc1cn(-c2ccc(F)cc2)nn1 [14h, (E)-N-(4-((1-(4-Fluorophenyl)-1H-1,2,3-triazol-4-yl)methoxy)-3-methoxybenzyl)-8-methylnon-6-enamide]
activity at 10 µM (K-562): 68.7%
activity at 10 µM (MOLT-4): 82.6%
activity at 10 µM (RPMI-8226): 68.4%
activity at 10 µM (SR): 76.7%
activity at 10 µM (A549/ATCC): 84.3%
activity at 10 µM (HOP-62): 84.1%
activity at 10 µM (HOP-92): 66.2%
activity at 10 µM (NCI-H322M): 91.8%
activity at 10 µM (NCI-H460): 75.7%
activity at 10 µM (NCI-H522): 70.2%
activity at 10 µM (HCC-2998): 110%
activity at 10 µM (HCT-15): 89.6%
activity at 10 µM (KM12): 94.5%
activity at 10 µM (SW-620): 91%
activity at 10 µM (SF-268): 87.2%
activity at 10 µM (SF-295): 90.5%
activity at 10 µM (U251): 83.9%
activity at 10 µM (LOX IMVI): 84.2%
activity at 10 µM (MALME-3M): 103%
activity at 10 µM (MDA-MB-435): 98.8%
activity at 10 µM (SK-MEL-2): 111%
activity at 10 µM (SK-MEL-28): 102%
activity at 10 µM (SK-MEL-5): 83.7%
activity at 10 µM (UACC-62): 71.9%
activity at 10 µM (OVCAR-3): 96.4%
activity at 10 µM (OVCAR-4): 82.2%
activity at 10 µM (OVCAR-5): 97.6%
activity at 10 µM (NCI/ADR-RES): 70.6%
activity at 10 µM (SK-OV-3): 86.4%
activity at 10 µM (CAKI-1): 88.4%
activity at 10 µM (RXF 393): 95.3%
activity at 10 µM (SN12C): 82.4%
activity at 10 µM (UO-31): 86%
activity at 10 µM (MDA-MB-231 ATCC): 69.1%
activity at 10 µM (HS 578T): 77.7%
activity at 10 µM (MDA-MB-468): 68.2%
